Bioassay records as filed in PubChem BioAssay.
Compounds with a hit are over-represented: about 1.8% of the library has one in this group of screens.
CHRM5 PAM: potentiates acetylcholine response at human M5 receptor. P08912. CHO-K1 hM5, Fluo-8 calcium, ACh EC20 PAM; 0% = ACh EC20, 100% = ACh EC100. activation, % at 3 µM. 360,000 tested, 0.3% active;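 active = activation above the run cutoff, the mean activation of all test compounds plus 3 SD, cut at about 18% in these data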
Target sequence (P08912 whole entry, looked up): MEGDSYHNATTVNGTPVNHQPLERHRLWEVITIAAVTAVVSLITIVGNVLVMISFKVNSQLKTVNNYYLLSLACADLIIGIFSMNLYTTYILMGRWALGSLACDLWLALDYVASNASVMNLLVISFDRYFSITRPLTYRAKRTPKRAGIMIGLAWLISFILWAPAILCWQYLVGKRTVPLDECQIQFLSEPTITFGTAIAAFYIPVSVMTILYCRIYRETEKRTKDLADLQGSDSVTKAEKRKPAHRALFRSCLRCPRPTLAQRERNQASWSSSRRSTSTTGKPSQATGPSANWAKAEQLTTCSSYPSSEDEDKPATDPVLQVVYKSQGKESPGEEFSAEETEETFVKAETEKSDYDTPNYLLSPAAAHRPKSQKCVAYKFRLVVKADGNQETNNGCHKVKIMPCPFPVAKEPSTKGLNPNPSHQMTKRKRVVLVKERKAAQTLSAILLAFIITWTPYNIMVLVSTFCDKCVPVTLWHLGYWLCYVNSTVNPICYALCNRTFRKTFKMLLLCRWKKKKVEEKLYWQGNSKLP
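Probe or stimulus: acetylcholine, EC20 level; Assay system: human M5 receptor in CHO-K1 cells; Schedule: compound preincubation 140 s before EC20 acetylcholine addition; Technique: intracellular calcium via Fluo-8 fluorescence; Dosing: single-point, 3 µM nominal; Read-out basis: percent activation from peak-over-basal fluorescence ratio, scaled EC20-to-EC100 acetylcholine; Repeats: one well per compound, no replicates.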
M4 antag: antagonists of human muscarinic M4 receptor (CHRM4) | P08173 | CHO-hM4 cells, ACh EC80, Fluo-8 calcium fluorescence | inhibition, % at 3 µM | 360,000 tested, 0.73% active | AID 624125;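 active = inhibition above its plate's cutoff, the mean inhibition of sample wells plus 3 SD, cut at about 27% in these data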
CHRM4 PAM: positive allosteric modulators of human muscarinic M4 receptor; P08173; CHO-K1 hM4/Gqi5, Fluo-8 calcium fluorescence, ACh EC20; 0% = ACh EC20, 100% = maximal ACh; activation, % at 3 µM; 360,000 tested, 0.4% active; AID 624126;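 active = activation above its plate's cutoff, the mean activation of sample wells plus 3 SD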
M5 antag: antagonists of human muscarinic M5 receptor (CHRM5) | inhibition, % at 3 µM | AID 624040 | 360,000 tested, 0.59% active | CHO-hM5 cells, Fluo-8 calcium fluorescence, ACh EC80 | P08912;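 active = inhibition above a per-plate cutoff, the mean of that plate's test compounds plus 3 SD, cut at about 27% in these data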
M4 ag: agonists of human muscarinic M4 receptor (CHRM4); P08173; CHO-K1 hM4/Gqi5, Fluo-8 calcium fluorescence; vehicle 0%, full acetylcholine response 100%; activation, % at 3 µM; AID 624127; 360,000 tested, 0.14% active;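 active = activation above the run mean over all test wells plus 3 SD, cut at about 32% in these data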;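 note: peak over basal fluorescence ratio per well then scaled between controls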
M5 ag: agonists of human muscarinic M5 receptor (CHRM5) | CHO-K1 hM5 cells, Fluo-8 calcium fluorescence; 0% DMSO wells, 100% maximal acetylcholine response | P08912 | 360,000 tested, 0.19% active | activation, % at 3 µM | AID 624037;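 active = activation above the run's mean over test compounds plus 3 SD, cut at about 23% in these data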;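 note: signal is peak over basal fluorescence ratio across the kinetic read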
Numbers stand for hits; n = inactive.

SMILES	CHRM5 PAM	M4 antag	CHRM4 PAM	M5 antag	M4 ag	M5 ag
Cc1csc(NC(=O)CSc2nnc(-c3ccoc3C)o2)n1	n	n	n	n	n	n
C[C@H](CO)N1C[C@H](C)[C@@H](CN(C)C(=O)Nc2ccc3c(c2)OCO3)Oc2c(NS(=O)(=O)c3ccc(F)cc3)cccc2C1=O	n	n	n	n	n	n
Cn1c(CN2CCCCC2)nc2cc(NS(=O)(=O)c3ccc(Cl)cc3)ccc21	n	n	n	n	43.0	n
O=C(CN1C(=O)NC(c2ccccc2)(c2ccccc2)C1=O)NCCNCCO	n	n	n	n	n	n
O=C(Nc1ccc(N2CCN(c3ccc(C(F)(F)F)cn3)CC2)nc1)c1cccs1	n	n	n	n	n	n
CN(Cc1cccc(-n2cccn2)c1)C(=O)CCc1nnc(C2CCCCC2)o1	n	n	n	n	n	n
Cc1cccc(C(=O)NC(=S)NNC(=O)COc2c(C)cccc2C)c1	n	n	22.9	n	n	n
O=C(NN=C1CCCC1)c1n[nH]c2c1CCC2	n	n	27	n	n	n
O=C(O)c1ccc(N2C(=O)CSC2=S)cc1	n	n	n	n	n	n
O=C(/C=C/c1ccc(F)cc1)NC(=S)N1CCN(c2ccccn2)CC1	18.7	n	n	n	n	n
COc1ccc(C)cc1NC(=O)CN1C(=O)COc2ccc(C)cc21	21.6	n	n	n	n	n
CC(=O)C[C@@H](O)CC(=O)[C@@H]1OC(=O)CCCCCCCc2ccccc21	n	n	n	n	n	n
COc1ccc(S(=O)(=O)Nc2ccc3c(c2)OCO3)cc1OC	n	n	n	n	n	n
Cc1ccc(S(=O)(=O)Nc2cccc3ncccc23)cc1	n	n	n	n	n	n
Cn1nnnc1SCCNC(=O)C1CCC(=O)N(Cc2ccc(Cl)cc2)C1 (configuration not stated)	19.4	n	n	n	n	n
CCCNC(=O)C1CCN(S(=O)(=O)c2c(C)noc2/C=C\c2ccc(OC)cc2)CC1	n	n	n	n	n	n
O=C(Cn1cnc2c(NCc3ccccc3)ncnc21)NCCc1cc2ccccc2[nH]1	n	n	n	n	n	n
CC(C)C(O)(C#CCN1CCCCC1)C(C)C	n	n	n	31	n	n
O=c1c(O)c(-c2cccs2)oc2ccc(Cl)cc12	n	32	n	31	344	66
COc1ccc(NC(=O)c2sc(=O)n(Cc3ccc4ccccc4c3)c2C)cc1OC	n	n	n	n	n	n
CC(NCc1ccc(OCC(N)=O)cc1)C12CC3CC(CC(C3)C1)C2 (configuration not stated)	n	29	n	n	n	n
O=C1CC(c2ccccc2)CN1C(=O)c1cccnc1 (configuration not stated)	19	n	n	n	n	n
O=C(CSC1CC(=O)N(c2ccc(C(=O)O)cc2)C1=O)Nc1ccc(Cl)cc1 (configuration not stated)	n	n	n	n	n	n
CC(=O)c1ccc2c(c1)N(CCCN(C)C)c1ccccc1S2	n	33.6	n	69.5	n	n
CC(C)N1CCN(Cc2cc(F)ccc2-n2cccn2)CC1CCO (configuration not stated)	n	n	n	n	n	n
SMILES	CHRM5 PAM	M4 antag	CHRM4 PAM	M5 antag	M4 ag	M5 ag
Cc1c(NC(=O)c2cccs2)cccc1-c1nc2ccccc2s1	n	31	n	n	n	n
CC1CN(C)C(C)c2c1oc1ccc(N)cc21 (configuration not stated)	20	n	n	n	n	n
CCC(C)C(NC(=O)C1CCC(C)CC1)C(=O)Nc1ccc(OC)cc1 (configuration not stated)	n	n	n	n	n	n
COc1ccc(-c2c(C)oc3c(CN4CCOCC4)c(O)ccc3c2=O)cc1OC	n	n	n	n	n	n
CN1CSC2=C(C#N)C(c3cccc(OCc4ccccc4)c3)CC(=O)N2C1 (configuration not stated)	n	n	n	n	n	40
O=S(=O)(c1ccc(Cl)nc1)N(Cc1ccccc1)Cc1ccccc1	n	33	n	n	n	n
COc1ccccc1N1C(=O)C2C(C(=O)c3ccccc3)=NN(c3ccc(Br)cc3)C2C1=O (configuration not stated)	n	37.5	n	n	n	n
Cc1cccc(N2C(=O)N3[C@H]4c5ccccc5OC[C@@H]4[C@@H](c4ccccc4)[C@@]3(C)C2=O)c1	n	n	n	n	n	n
CCCCN(CC)C(=O)c1cc2cc3ccc(OC)cc3nc2o1	42	n	n	n	n	n
Cc1sc2ncn3c(C)nnc3c2c1C	n	n	18.9	n	n	n
COc1ccc(CN(C)C(=O)c2ccc(Oc3ccccc3)cc2)cc1F	n	n	n	n	n	n
Cc1onc(-c2ccccc2)c1C(=O)NC(=S)NNC(=O)c1ccccc1O	n	n	n	n	44	n
Cc1csc(SCc2nnc(-c3ccc(Cl)cc3)o2)n1	n	n	n	n	n	n
CCOc1ccc(Nc2nc3ccccc3n2C)cc1	n	n	n	n	n	n
CCN(CC)CCNC(=O)c1ccc(NC(=O)c2cccc(S(=O)(=O)N3CCc4ccccc43)c2)cc1	n	61.3	n	83.3	n	n
NS(=O)(=O)c1ccc(NCc2cc(Cl)ccc2OCc2ccc(F)cc2)cc1	n	n	n	n	n	n
CCc1ccc(NC(=O)C(CC)c2ccccc2)cc1 (configuration not stated)	n	n	n	n	n	24.4
Cc1c(C(=O)OC(C)C)sc(NC(=O)c2cnccn2)c1C(=O)OC(C)C	n	n	n	n	n	n
O=C(c1ccccc1)N1CCN=C1SCc1ccc([N+](=O)[O-])cc1	n	29	n	n	n	n
CCN(CC)S(=O)(=O)c1cccc(C(=O)NCCCn2ccnc2)c1	n	n	n	n	n	n
Cc1ccc(O)c(NC(=O)c2cc(-c3cccs3)on2)c1	n	n	n	n	n	n
CCC(OC(=O)c1ccco1)C(=O)NCc1ccc2c(c1)OCO2 (configuration not stated)	n	n	19	n	n	n
CCc1nnc(NC(=O)c2ccc(S(=O)(=O)N(CC)Cc3ccccc3)cc2)o1	n	n	n	n	n	n
CC1CC(C)CN(c2ncc3c(n2)CC(c2ccc(Cl)cc2)CC3=O)C1 (configuration not stated)	39	n	n	n	n	n
